Converted amounts (≈) assume the structure as drawn. Where two headings read alike, the source gives them in different places.
Assays:
[1] = tested on: methicillin-resistant Staphylococcus epidermidis (MRSE); experiment: Antimicrobial susceptibility; type: cell-based; settings: for MIC: Staphylococcus epidermidis, MRSE; for MIC^1: MRSE isolate from sample 1 of periprosthetic fluid at diagnosis; for MIC^2: MRSE isolate from sample 2 of periprosthetic fluid at diagnosis
In short: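 Two MRSE isolates, each recovered from a separate sample of periprosthetic fluid taken by sterile drainage at diagnosis. A susceptibility profile was recorded for each isolate.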

Gram-positive infections = settings: 30 of 32 patients who received at least two doses of oritavancin; cited from earlier work
[2] = tested on: shoulder PJI caused by methicillin-resistant Staphylococcus epidermidis (MRSE); experiment: Clinical course of shoulder prosthetic joint infection under oritavancin; type: in vivo, human (patient); settings: ten sequential doses of 1200 mg over 28 weeks; single patient

Compound | MIC ([1]; read-out: MIC^1) | MIC ([1]; read-out: MIC^2) | MIC^1 [1] | other results
CCC[C@@H]1C[C@@H](C(=O)N[C@@H]([C@H]2O[C@H](SC)[C@H](O)[C@@H](O)[C@H]2O)[C@H](C)Cl)N(C)C1 [Clindamicin] | ≤ 0.25 µg/mL | 0.25 µg/mL (≈ 0.588 µM) | – | –
CC(=O)O[C@H]1C[C@@]2(C)[C@@H](C[C@@H](O)[C@H]3[C@@]4(C)CC[C@@H](O)[C@@H](C)[C@@H]4CC[C@@]32C)/C1=C(\CCC=C(C)C)C(=O)O [Fusidic Acid] | > 8 µg/mL | 16 µg/mL (≈ 31 µM) | – | –
CC[C@H]1OC(=O)[C@H](C)[C@@H](O[C@H]2C[C@@](C)(OC)[C@@H](O)[C@H](C)O2)[C@H](C)[C@@H](O[C@@H]2O[C@H](C)C[C@H](N(C)C)[C@H]2O)[C@](C)(O)C[C@@H](C)C(=O)[C@H](C)[C@@H](O)[C@]1(C)O [Eritromicin] | – | – | ≤ 0.25 µg/mL | MIC^2 [1]: 1 µg/mL (≈ 1.36 µM)
CC(=O)NC[C@H]1CN(c2ccc(N3CCOCC3)c(F)c2)C(=O)O1 [Linezolid] | 1 µg/mL (≈ 2.96 µM) | 2 µg/mL (≈ 5.93 µM) | – | –
CN[C@H](CC(C)C)C(=O)N[C@H]1C(=O)N[C@@H](CC(N)=O)C(=O)N[C@H]2C(=O)N[C@H]3C(=O)N[C@H](C(=O)N[C@H](C(=O)O)c4cc(O)cc(O)c4-c4cc3ccc4O)[C@H](O[C@H]3C[C@](C)(N)[C@@H](O)[C@H](C)O3)c3ccc(c(Cl)c3)Oc3cc2cc(c3O[C@@H]2O[C@H](CO)[C@@H](O)[C@H](O)[C@H]2O[C@H]2C[C@](C)(NCc3ccc(-c4ccc(Cl)cc4)cc3)[C@@H](O)[C@H](C)O2)Oc2ccc(cc2Cl)[C@H]1O [Oritavancin] | – | – | – | clinical success (Gram-positive infections): 93.8%; side effects [2]: no side effects reported
C[C@@H]1O[C@@H]1P(=O)(O)O [Fosfomicin c/G6P, Fosfomicin] | – | – | ≤ 16 µg/mL | –
O=C(O)c1cn(C2CC2)c2cc(N3CCNCC3)c(F)cc2c1=O [Ciprofloxacin] | > 4 µg/mL | > 4 µg/mL | – | –
Cc1onc(-c2ccccc2)c1C(=O)N[C@@H]1C(=O)N2[C@@H]1SC(C)(C)[C@@H]2C(=O)O [Oxacillin] | > 2 µg/mL | > 2 µg/mL | – | –
Teicoplanin | – | – | < 2 µg/mL | –
CN(C)[C@@H]1C(O)=C(C(N)=O)C(=O)[C@@]2(O)C(O)=C3C(=O)c4c(O)cccc4[C@@](C)(O)[C@H]3C[C@@H]12 [Tetraciclin] | – | – | 1 µg/mL (≈ 2.25 µM) | MIC^2 [1]: 2 µg/mL (≈ 4.5 µM)
Vancomicin | – | – | 2 µg/mL | MIC^2 [1]: ≤ 0.5 µg/mL
CC1(C)S[C@@H]2[C@H](NC(=O)[C@H](N)c3ccccc3)C(=O)N2[C@H]1C(=O)O [Ampicillin] | > 2 µg/mL | – | – | –
CN(C)c1cc(NC(=O)CNC(C)(C)C)c(O)c2c1C[C@H]1C[C@H]3[C@H](N(C)C)C(O)=C(C(N)=O)C(=O)[C@@]3(O)C(O)=C1C2=O [Tigeciclin] | – | – | ≤ 0.25 µg/mL | MIC^2 [1]: 0.25 µg/mL (≈ 0.427 µM)
COc1c(N2C[C@@H]3CCCN[C@@H]3C2)c(F)cc2c(=O)c(C(=O)O)cn(C3CC3)c12 [Moxifloxacin] | > 1 µg/mL | – | – | –
CNC(C)C1CCC(N)C(OC2C(N)CC(N)C(OC3OCC(C)(O)C(NC)C3O)C2O)O1 (centres unmarked) [Gentamicin] | ≤ 1 µg/mL | ≤ 0.5 µg/mL | – | –
CO[C@H]1/C=C/O[C@@]2(C)Oc3c(C)c(O)c4c(O)c(c(/C=N/N5CCN(C)CC5)c(O)c4c3C2=O)NC(=O)/C(C)=C\C=C\[C@H](C)[C@H](O)[C@@H](C)[C@@H](O)[C@@H](C)[C@H](OC(C)=O)[C@@H]1C [Rifampin] | > 1 µg/mL | > 2 µg/mL | – | –
Daptomicin | – | – | – | MIC^2 [1]: 0.25 µg/mL

— article PMC11584596 (IDCases, 2024)
